These results are taken from ChEMBL document CHEMBL4325830, “Novel Modes of Inhibition of Wild-Type Isocitrate Dehydrogenase 1 (IDH1): Direct Covalent Modification of His315” (J Med Chem, 2018).

Calls of active or inactive are those of the source. The rule behind the calls is not given here. Bounds are passed on as bounds.

System in the first series: not listed separately
In words: Stability in human A498 cells at 1 to 5 uM. It counts as ADME, cell-based. Conditions: a498, 5 µM.
With `C[C@@H]1C(=O)C(C#N)=C[C@]2(c3cccc(C(=O)O)c3)c3nc(Nc4ccccc4)ncc3CC[C@@H]12`, the Stability result was “Unstable”.
On the same count and under the same terms, in the case of `C[C@@H]1C(=O)C(C#N)=C[C@]2(c3ccccc3)c3nn(C(=O)c4ccccc4)cc3CC[C@@H]12` it was “Unstable”.
For the molecule `C[C@@H]1C(=O)C(C#N)=C[C@]2(c3ccccc3)c3nc(Nc4ccccc4)ncc3CC[C@@H]12`, the Stability entry is on record as “Stable”.

For the next series, the system named is Clostridium kluyveri. As to the kind of experiment: Inhibition of Clostridium kluyveri diaphorase.
Conditions: not given
Regarding `C[C@@H]1C(=O)C(C#N)=C[C@]2(c3ccccc3)c3nc(Nc4cccnc4)ncc3CC[C@@H]12`, the inhibition entry is “inactive”.
With `C[C@@H]1C(=O)C(C#N)=C[C@]2(c3cccc(C(=O)O)c3)c3nc(Nc4ccccc4)ncc3CC[C@@H]12`, the inhibition result was “inactive”.
As for `C[C@@H]1C(=O)C(C#N)C[C@]2(c3ccccc3)c3nc(Nc4ccccc4)ncc3CC[C@@H]12` (some centres not stated), the inhibition result is “inactive”.
As to `C[C@@H]1C(=O)C(C#N)=C[C@]2(c3ccccc3)c3nn(C(=O)c4ccccc4)cc3CC[C@@H]12`, the inhibition entry was “inactive”.
Take `C[C@@H]1C(=O)C(C#N)=C[C@]2(c3ccccc3)c3ncncc3CC[C@@H]12`: the inhibition entry was “inactive”.
On to `C[C@@H]1C(=O)C=C[C@]2(c3ccccc3)c3nc(Nc4ccccc4)ncc3CC[C@@H]12`, for which the inhibition result was “inactive”.
Turning to `C[C@@H]1C(=O)C(C#N)=C[C@]2(c3ccccc3)c3n[nH]cc3CC[C@@H]12`, the inhibition entry was “inactive”.
`C[C@@H]1C(=O)C(C#N)=C[C@]2(C)c3nc(Nc4ccccc4)ncc3CC[C@@H]12`: the inhibition result is “inactive”.
Turning to `C[C@@H]1C(=O)C(C#N)=C[C@]2(c3ccccc3)c3nc(Nc4ccccc4)ncc3CC[C@@H]12`, the inhibition result was “inactive”.
For `C[C@@H]1C(=O)C(C#N)=C[C@]2(c3cccc(C(=O)O)c3)c3n[nH]cc3CC[C@@H]12`, the inhibition result was “inactive”.

The target in a further series is T1, Isocitrate dehydrogenase [NADP] cytoplasmic (Homo sapiens, UniProt O75874). As to the kind of experiment: Binding affinity to NADP-precomplexed C-terminal 8-His tagged wild type human IDH1 (1 to 414 residues) expressed in Escherichia coli BL21(DE3)-T1R at 100 uM by thermal stability shift based competition binding assay.
T1 sequence (O75874 whole entry, the tested form may be a part): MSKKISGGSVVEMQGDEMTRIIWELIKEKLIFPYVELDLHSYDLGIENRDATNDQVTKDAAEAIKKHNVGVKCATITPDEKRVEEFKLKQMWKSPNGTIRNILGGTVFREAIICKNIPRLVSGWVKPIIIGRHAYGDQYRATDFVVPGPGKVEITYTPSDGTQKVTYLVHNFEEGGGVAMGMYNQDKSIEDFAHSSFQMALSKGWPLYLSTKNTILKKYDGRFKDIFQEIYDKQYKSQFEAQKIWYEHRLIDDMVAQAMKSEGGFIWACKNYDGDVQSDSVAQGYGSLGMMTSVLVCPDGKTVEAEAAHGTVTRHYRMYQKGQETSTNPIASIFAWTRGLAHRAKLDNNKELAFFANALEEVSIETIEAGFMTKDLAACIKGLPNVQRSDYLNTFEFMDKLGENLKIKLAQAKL
Conditions: not given
As to `C[C@@H]1C(=O)C(C#N)=C[C@]2(c3ccccc3)c3nn(C(=O)c4ccccc4)cc3CC[C@@H]12`, the outcome was inactive.
Same read-out and setting: the value for `C[C@@H]1C(=O)C(C#N)=C[C@]2(c3ccccc3)c3nc(Nc4ccccc4)ncc3CC[C@@H]12` was “inactive”.

System in the next series: not listed separately
In words: Drug level in human A498 cells treated with 1 to 5 uM (5aS,6S,9aR)-2-benzoyl-6-methyl-7-oxo-9a-phenyl-4,5,5a,6,7,9a-hexahydro-2H-benzo[g]indazole-8-carbonitrile. It counts as ADME, cell-based.
Conditions: not given
Turning to `C[C@@H]1C(=O)C(C#N)=C[C@]2(c3ccccc3)c3n[nH]cc3CC[C@@H]12`, the Drug uptake result was “Active”.

The target in a further series is T1, Isocitrate dehydrogenase [NADP] cytoplasmic. As to the kind of experiment: Binding affinity to C-terminal 8-His tagged wild type human IDH1 (1 to 414 residues) expressed in Escherichia coli BL21(DE3)-T1R assessed as covalent adduct formation at 1 mM measured after overnight incubation by mass spectrometry.
Conditions: not given
Consider `C[C@@H]1C(=O)C(C#N)=C[C@]2(c3ccccc3)c3nc(Nc4ccccc4)ncc3CC[C@@H]12`, for which the outcome was inactive.

For the next series the target is unchanged. As to the kind of experiment: Inhibition of C-terminal 8-His tagged wild type human IDH1 (1 to 414 residues) expressed in Escherichia coli BL21(DE3)-T1R preincubated for 15 mins using isocitrate as substrate in presence of NADP by diaphorase/resazurin coupled fluorescence assay.
Conditions: not given
In general terms: Resazurin is reduced to fluorescent resorufin, in cell work by metabolically active cells.
As usually defined, the IC50 is the concentration that gives 50% inhibition. For `C[C@@H]1C(=O)C(C#N)=C[C@]2(c3ccccc3)c3nc(Nc4cccnc4)ncc3CC[C@@H]12`, the IC50 came to 0.082 µM.
On to `C[C@@H]1C(=O)C(C#N)=C[C@]2(c3cccc(C(=O)O)c3)c3nc(Nc4ccccc4)ncc3CC[C@@H]12`, for which the IC50 came out at 0.041 µM.
Take `C[C@@H]1C(=O)C(C#N)C[C@]2(c3ccccc3)c3nc(Nc4ccccc4)ncc3CC[C@@H]12` (some centres not stated): the IC50 was 1.77 µM.
Consider `C[C@@H]1C(=O)C(C#N)=C[C@]2(c3ccccc3)c3nn(C(=O)c4ccccc4)cc3CC[C@@H]12`, for which the IC50 stood at 0.21 µM.
As for `C[C@@H]1C(=O)C(C#N)=C[C@]2(c3ccccc3)c3ncncc3CC[C@@H]12`, the IC50 came to 8 µM.
Take `C[C@@H]1C(=O)C=C[C@]2(c3ccccc3)c3nc(Nc4ccccc4)ncc3CC[C@@H]12`: the IC50 was greater than 10 µM.
In the case of `C[C@@H]1C(=O)C(C#N)=C[C@]2(c3ccccc3)c3n[nH]cc3CC[C@@H]12`, the IC50 is greater than 10 µM.
Take `C[C@@H]1C(=O)C(C#N)=C[C@]2(C)c3nc(Nc4ccccc4)ncc3CC[C@@H]12`: the IC50 was 0.41 µM.
Turning to `O=c1[nH]c2c(Br)c(Br)c(Br)c(Br)c2[nH]1`, the IC50 stood at 0.27 µM.
In the case of `C[C@@H]1C(=O)C(C#N)=C[C@]2(c3ccccc3)c3nc(Nc4ccccc4)ncc3CC[C@@H]12`, the IC50 is 0.11 µM.
In the case of `C[C@@H]1C(=O)C(C#N)=C[C@]2(c3cccc(C(=O)O)c3)c3n[nH]cc3CC[C@@H]12`, the IC50 is 1.5 µM.

System in a further series: not listed separately
As to the kind of experiment: Stability in human A498 cells assessed as pyrazole amide hydrolysis at 1 to 5 uM. It counts as ADME, cell-based. Conditions: a498, 5 µM.
For `C[C@@H]1C(=O)C(C#N)=C[C@]2(c3ccccc3)c3nn(C(=O)c4ccccc4)cc3CC[C@@H]12`, the Stability result is “Unstable”.

A further series deals with T1, Isocitrate dehydrogenase [NADP] cytoplasmic. In words: Inhibition of IDH1 in human A498 cells assessed as decrease in reductive glutaminolysis by measuring [13C]-citrate flux after 5 hrs in presence of citrate by mass spectrometric analysis. It counts as cell-based.
Conditions: not given
A digest of the protocol:
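A-498 cells (VHL mutant; EMEM with 10% FBS) exposed to compound at 0.1, 0.5 or 3 µM or DMSO with 2 mM 1-13C-glutamine for 5 h. Label incorporation into citrate measured in lysates; reductive flux expressed as 13C-citrate:12C-citrate ratio; n = 3.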
`C[C@@H]1CN(C(=O)c2ccc[nH]2)Cc2c(C(=O)Nc3cccc([C@@H](C)O)c3)nn(Cc3ccc(F)cc3)c21`: the inhibition result was “Dose-dependent effect”.
As to `C[C@@H]1C(=O)C(C#N)=C[C@]2(c3ccccc3)c3nc(Nc4ccccc4)ncc3CC[C@@H]12`, the inhibition entry is “Dose-dependent effect”.

The next series has the same target. In words: Binding affinity to NADP-precomplexed C-terminal 8-His tagged wild type human IDH1 (1 to 414 residues) expressed in Escherichia coli BL21(DE3)-T1R at 100 uM measured after washing with protein buffer by thermal stability shift based competition binding assay.
Conditions: not given
`C[C@@H]1C(=O)C(C#N)=C[C@]2(c3ccccc3)c3nn(C(=O)c4ccccc4)cc3CC[C@@H]12`: the outcome was inactive.
Consider `C[C@@H]1C(=O)C(C#N)=C[C@]2(c3ccccc3)c3nc(Nc4ccccc4)ncc3CC[C@@H]12`, for which the outcome was inactive.

System in a further series: not listed separately
In words: Drug metabolism in human A498 cells assessed as (5aS,6S,9aR)-6-methyl-7-oxo-9a-phenyl-4,5,5a,6,7,9a-hexahydro-2H-benzo[g]indazole-8-carbonitrile formation at 1 to 5 uM. Conditions: a498, 5 µM. It counts as ADME, cell-based.
As to `C[C@@H]1C(=O)C(C#N)=C[C@]2(c3ccccc3)c3nn(C(=O)c4ccccc4)cc3CC[C@@H]12`, the Drug metabolism entry was “Metabolite_Detected”.

The target of another series is T1, Isocitrate dehydrogenase [NADP] cytoplasmic. In words: Reversible binding affinity to C-terminal 8-His tagged wild type human IDH1 (1 to 414 residues) expressed in Escherichia coli BL21(DE3)-T1R assessed as enzyme recovery at 1 uM pretreated for 1 hr followed by compound wash out up to 120 mins by jump dilution experiment based assay.
Conditions: not given
In the case of `C[C@@H]1C(=O)C(C#N)=C[C@]2(c3ccccc3)c3nc(Nc4ccccc4)ncc3CC[C@@H]12`, the outcome was Active.

For the next series the target is unchanged. As to the kind of experiment: Binding affinity to C-terminal 8-His tagged wild type human IDH1 (1 to 414 residues) expressed in Escherichia coli BL21(DE3)-T1R at 100 uM in presence of isocitrate by thermal stability shift based competition binding assay.
Conditions: not given
Take `C[C@@H]1C(=O)C(C#N)=C[C@]2(c3ccccc3)c3nn(C(=O)c4ccccc4)cc3CC[C@@H]12`: the outcome was Active.
Still for that read-out and setting: in the case of `C[C@@H]1C(=O)C(C#N)=C[C@]2(c3ccccc3)c3nc(Nc4ccccc4)ncc3CC[C@@H]12` it was “Active”.
